Test results taken from paper PMC7408256 (ACS Omega, 2020).

Legend:
K-562 = test: NCI one-dose screen: K-562; assay type: cell-based; details: Homo sapiens, K562, read-out: Growth inhibition percentage (GI %)
Outline: (§1)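 Cells grown in RPMI 1640 with 5% FBS and 2 mM L-glutamine, seeded at 5000–40,000 cells/well, preincubated 24 h at 37 °C and 5% CO2. Time-zero plates were TCA-fixed. Test compound (DMSO stock diluted in gentamicin medium) was added at a final 10^-5 M for 48 h. Cells were TCA-fixed (80% for suspension lines), SRB-stained and read at 515 nm. GI% = 100 − % growth versus untreated control.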

MOLT-4 = test: NCI one-dose screen: MOLT-4; assay type: cell-based; details: Homo sapiens, MOLT-4, read-out: Growth inhibition percentage (GI %)
Outline: as §1

SR = test: NCI one-dose screen: SR; assay type: cell-based; details: Homo sapiens, read-out: Growth inhibition percentage (GI %)
Outline: (§2)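 Human tumour lines grown in RPMI 1640 with 5% FBS and 2 mM L-glutamine, seeded at 5000–40,000 cells/well, 24 h at 37 °C, 5% CO2. Time-zero plates TCA-fixed. Test compound (DMSO stock at 400× final) added to a final 10 µM, 48 h at 37 °C. Cells fixed with cold TCA (50% adherent, 80% suspension) and stained with sulforhodamine B; absorbance read at 515 nm. GI% = 100 − % growth relative to untreated control.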

EKVX = test: NCI one-dose screen: EKVX; assay type: cell-based; details: Homo sapiens, read-out: Growth inhibition percentage (GI %)
Outline: as §1

NCI-H460 = test: NCI one-dose screen: NCI-H460; assay type: cell-based; details: Homo sapiens, NCI-H460, read-out: Growth inhibition percentage (GI %)
Outline: as §1

HCC-2998 = test: NCI one-dose screen: HCC-2998; assay type: cell-based; details: Homo sapiens, HCC 2998, read-out: Growth inhibition percentage (GI %)
Outline: as §1

HCT-116 = test: NCI one-dose screen: HCT-116; assay type: cell-based; details: Homo sapiens, HCT-116, read-out: Growth inhibition percentage (GI %), HCT-116, colon cancer; single dose 10 μM
Outline: as §1

SF-539 = test: NCI one-dose screen: SF-539; assay type: cell-based; details: Homo sapiens, SF-539, read-out: Growth inhibition percentage (GI %)
Outline: as §1

SNB-19 = test: NCI one-dose screen: SNB-19; assay type: cell-based; details: Homo sapiens, SNB-19, read-out: Growth inhibition percentage (GI %)
Outline: as §1

SK-MEL-2 = test: NCI one-dose screen: SK-MEL-2; assay type: cell-based; details: Homo sapiens, SK-MEL-2, read-out: Growth inhibition percentage (GI %)
Outline: as §1

OVCAR-3 = test: NCI one-dose screen: OVCAR-3; assay type: cell-based; details: Homo sapiens, OVCAR-3, read-out: Growth inhibition percentage (GI %)
Outline: as §1

786-0 = test: NCI one-dose screen: 786-0; assay type: cell-based; details: Homo sapiens, 786-0, read-out: Growth inhibition percentage (GI %)
Outline: as §1

RXF 393 = test: NCI one-dose screen: RXF 393; assay type: cell-based; details: Homo sapiens, RXF 393, read-out: Growth inhibition percentage (GI %)
Outline: as §1

MCF7 = test: NCI one-dose screen: MCF7; assay type: cell-based; details: Homo sapiens, MCF7, read-out: Growth inhibition percentage (GI %)
Outline: as §1

MDA-MB-231 = test: NCI one-dose screen: MDA-MB-231; assay type: cell-based; details: Homo sapiens, MDA-MB-231, read-out: Growth inhibition percentage (GI %)
Outline: as §1

NCI 58 human cell lines = test: NCI one-dose screen: whole panel summary; assay type: cell-based
Outline: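 NCI 58-line single-dose screen in nine subpanels. Cells were exposed for 48 h at 37 °C to a final 10 µM test compound. Growth was measured by sulforhodamine B staining against time-zero and untreated-control plates. For each compound, percent growth relative to untreated cells was averaged across the panel as mean % growth. GI% per line = 100 − % growth.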

[1] = tested on: newly formed blood capillaries of HET-CAM; test: HET-CAM angiogenesis study; assay type: in vivo, hen
Outline: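 Fertilized hen eggs were incubated 9 days at 37 °C with rotation, in groups of three. Test compound at 40 μM in 40 μL of 40% DMSO in saline was dropped onto a 5 mm filter-paper disc on the CAM. Control got 40 μL vehicle. On day 11 each egg was angiographed. Newly formed small vessels within a 100 mm2 circle were counted by image analysis. One-way ANOVA with Dunnett's test.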

chick embryos / HET-CAM = test: HET-CAM mortality and toxicity; assay type: in vivo, hen; details: 40 μM, 40 μL in 40% DMSO in sterile saline, applied 9th day, examined 11th day
Outline: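 Hen eggs were incubated at 37 °C with 2-hourly rotation and candled on day 5; dead eggs were excluded. A window was opened and taped. On day 9, 40 μL of test compound (40 or 100 μM, in 40% or 100% DMSO in saline) went onto a 5 mm filter disc at a low-vessel-density CAM area, 3 eggs/concentration. Embryo toxicity and mortality were assessed by candling on day 11.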

A549/ATCC = test: NCI one-dose screen: A549/ATCC; assay type: cell-based; details: Homo sapiens, A549, read-out: Growth inhibition percentage (GI %)
Outline: as §1

TK-10 = test: NCI one-dose screen: TK-10; assay type: cell-based; details: Homo sapiens, TK-10, read-out: Growth inhibition percentage (GI %)
Outline: as §2

PC-3 = test: NCI one-dose screen: PC-3; assay type: cell-based; details: Homo sapiens, PC-3, read-out: Growth inhibition percentage (GI %)
Outline: as §1

T-47D = test: NCI one-dose screen: T-47D; assay type: cell-based; details: Homo sapiens, T47D, read-out: Growth inhibition percentage (GI %)
Outline: as §2

VEGFR2 = details: cited from earlier work
c-Met kinase = details: read-out: IC50 c-Met; cited from earlier work
multiple tyrosine kinase = details: target not named at the place (multiple tyrosine kinase; context VEGFR2) ref 14; cited from earlier work
[2] = 40 μM, versus 40% DMSO negative control

O=C1Nc2ccccc2C1=NNc1nnc2n1N=C(c1ccccc1)CS2 [6a, 3-(2-(6-Phenyl-7H-[1,2,4]triazolo[3,4-b][1,3,4]thiadiazin-3-yl)hydrazineylidene)indolin-2-one]
inhibition at 10 µM (K-562): 23% | inhibition at 10 µM (MOLT-4): 13% | inhibition at 10 µM (SR): 23% | inhibition at 10 µM (EKVX): 13% | inhibition at 10 µM (NCI-H460): 17% | inhibition at 10 µM (HCC-2998): 19% | inhibition at 10 µM (HCT-116): 14% | inhibition at 10 µM (SF-539): 18% | inhibition at 10 µM (SNB-19): 17% | inhibition at 10 µM (SK-MEL-2): 13% | inhibition at 10 µM (OVCAR-3): 12% | inhibition at 10 µM (786-0): 19% | inhibition at 10 µM (RXF 393): 18% | inhibition at 10 µM (MCF7): 29% | inhibition at 10 µM (MDA-MB-231): 12% | GI (range over the susceptible cell lines listed in the sentence) (NCI 58 human cell lines; single dose 10 μM, cell lines as listed in the sentence): 35–57% | increase in the number of newly formed blood capillaries [1, 2]: 33%

Cc1ccc(C2=Nn3c(NN=C4C(=O)Nc5ccccc54)nnc3SC2)cc1 [6c, 3-(2-(6-(p-Tolyl)-7H-[1,2,4]triazolo[3,4-b][1,3,4]thiadiazin-3-yl)hydrazineylidene)-indolin-2-one]
toxicity / mortality against HET-CAM and the chick embryos (chick embryos / HET-CAM): toxic

COc1ccc(C2=Nn3c(N/N=C4\C(=O)Nc5ccc(F)cc54)nnc3SC2)cc1 [6j, 5-Fluoro-3-(2-(6-(4-methoxyphenyl)-7H-[1,2,4]triazolo[3,4-b][1,3,4]thiadiazin-3-yl) hydrazineylidene)indolin-2-one]
toxicity / mortality against HET-CAM and the chick embryos (chick embryos / HET-CAM): toxic

COc1ccc(C2=Nn3c(NN=C4C(=O)Nc5ccc(Cl)cc54)nnc3SC2)cc1 [6l, 5-Chloro-3-(2-(6-(4-methoxyphenyl)-7H-[1,2,4]triazolo[3,4-b][1,3,4]thiadiazin-3-yl)hydrazineylidene)indolin-2-one]
inhibition at 10 µM (K-562): 15% | inhibition at 10 µM (SR): 23% | inhibition at 10 µM (A549/ATCC): 23% | sensitive cell lines no. (NCI 58 human cell lines; number of cell lines of the panel with GI % shown (higher than 10%), 10 μM): 6

COc1ccc(C2=Nn3c(NN=C4C(=O)Nc5ccc(OC)cc54)nnc3SC2)cc1 [6n, 5-Methoxy-3-(2-(6-(4-methoxyphenyl)-7H-[1,2,4]triazolo[3,4-b][1,3,4]thiadiazin-3-yl)hydrazineylidene)indolin-2-one]
inhibition at 10 µM (K-562): 19% | inhibition at 10 µM (MOLT-4): 12% | inhibition at 10 µM (A549/ATCC): 29% | inhibition at 10 µM (TK-10): 17% | inhibition at 10 µM (PC-3): 10% | inhibition at 10 µM (T-47D): 15% | change in the number of blood vessels (in words) [1, 2]: significant decrease | reduction in the number of newly formed blood capillaries (angiogenesis) ([1]; 40 μM, versus 40% DMSO negative control, 11th day): 27%

COc1ccc(C2=Nn3c(NN=C4C(=O)N(C)c5ccc(Cl)cc54)nnc3SC2)cc1 [6u, 5-Chloro-3-(2-(6-(4-methoxyphenyl)-7H-[1,2,4]triazolo[3,4-b][1,3,4]thiadiazin-3-yl)hydrazineylidene)-1-methylindolin-2-one]
toxicity / mortality against HET-CAM and the chick embryos (chick embryos / HET-CAM): toxic

CCCN1C(=O)C(=NNc2nnc3n2N=C(c2ccc(OC)cc2)CS3)c2cc(Cl)ccc21 [6w, 5-Chloro-3-(2-(6-(4-methoxyphenyl)-7H-[1,2,4]triazolo[3,4-b][1,3,4]thiadiazin-3-yl)hydrazineylidene)-1-propylindolin-2-one]
toxicity / mortality against HET-CAM and the chick embryos (chick embryos / HET-CAM): toxic

COc1ccc(C2=Nn3c(NN=C4C(=O)N(Cc5ccccc5)c5ccccc54)nnc3SC2)cc1 [6x, 1-Benzyl-3-(2-(6-(4-methoxyphenyl)-7H-[1,2,4]triazolo[3,4-b][1,3,4]thiadiazin-3-yl)hydrazineylidene)indolin-2-one]
change in the number of blood vessels (in words) [1, 2]: significant decrease

C[C@@H]1C[C@H]2[C@@H]3CCC4=CC(=O)C=C[C@]4(C)[C@@]3(F)[C@@H](O)C[C@]2(C)[C@@]1(O)C(=O)CO [DEXA, dexamethasone, reference compound]
reduction in the number of newly formed blood capillaries ([1]; DEXA 0.02 μg, positive control, versus 40% DMSO, P < 0.001): 54%

Cc1[nH]c(/C=C2\C(=O)Nc3ccccc32)c(C)c1CCC(=O)O [Orantinib]
Ki (VEGFR2; read-out: Ki VEGFR2): 9 nM

Cc1[nH]c(/C=C2\C(=O)Nc3ccc(S(=O)(=O)N(C)c4cccc(Cl)c4)cc32)c(C)c1C(=O)N1CCN(C)CC1 [SU11274]
IC50 (c-Met kinase): 12 nM

Cc1[nH]c(/C=C2\C(=O)Nc3ccc(F)cc32)c(C)c1C(=O)NC[C@H](O)CN1CCOCC1 [SU14813]
IC50 (VEGFR2; read-out: IC50 VEGFR2): 40 nM

CCN(CC)CCNC(=O)c1c(C)[nH]c(/C=C2\C(=O)Nc3ccc(F)cc32)c1C [sunitinib]
Ki (multiple tyrosine kinase): 9 nM
